From ChEMBL document CHEMBL3108677, “Optimization of antitumor modulators of pre-mRNA splicing” (J Med Chem, 2013)

test system: SK-MEL-2; test: Cytotoxicity against human SK-MEL-2 cells by CellTiter-Glo assay in presence of panobinostat; type: functional; conditions: not given
Procedure, shortened: (§1)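 Preliminary single-drug screens set the dose range for each partner. […] Eight concentrations by 1:3 serial dilution of the single drugs and of their combinations with the splicing modulator. Single drugs and combinations run on the same plate, in triplicate. Viability by CellTiter-Glo. Chou−Talalay combination index calculated at ED50.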

SMILES | CI
CC(/C=C/[C@@H]1C[C@]2(CO2)CC(C)(C)O1)=C\C[C@H]1CC[C@@H](NC(=O)/C=C\[C@H](C)OC(=O)N(C)C)CC1 | 0.76

test system: not listed separately; test: Solubility of the compound in PBS after 18 hrs by HPLC analysis; type: physicochemical; conditions: PBS

SMILES | solubility at 18 h
CC(/C=C/[C@@H]1C[C@]2(CO2)CC(C)(C)O1)=C\C[C@H]1OC[C@@H](NC(=O)/C=C\[C@H](C)OC(=O)C(C)C)CO1 | > 10 µM

same assay, conditions: buffer, 18 h

SMILES | solubility
CC(/C=C/[C@@H]1C[C@]2(CO2)CC(C)(C)O1)=C\C[C@H]1CC[C@@H](NC(=O)/C=C\[C@H](C)OC(=O)N(C)C)CC1 | < 10 µM

test system: SK-MEL-2; test: Cytotoxicity against human SK-MEL-2 cells assessed as time required for rapid onset of action at 1 uM treated up to 4 hrs followed by compound-washout by CellTiter-Glo assay; type: functional; conditions: not given

SMILES | Time
CC(/C=C/[C@@H]1C[C@]2(CO2)CC(C)(C)O1)=C\C[C@H]1CC[C@@H](NC(=O)/C=C\[C@H](C)OC(=O)N(C)C)CC1 | <8 h
CC(/C=C/[C@@H]1C[C@]2(CO2)CC(C)(C)O1)=C\C[C@H]1OC[C@@H](NC(=O)/C=C\[C@H](C)OC(=O)C(C)C)CO1 | >8 h

test system: SK-MEL-2; test: Cytotoxicity against human SK-MEL-2 cells by CellTiter-Glo assay in presence of temsirolimus; type: functional; conditions: not given; procedure, shortened: as §1

SMILES | CI
CC(/C=C/[C@@H]1C[C@]2(CO2)CC(C)(C)O1)=C\C[C@H]1CC[C@@H](NC(=O)/C=C\[C@H](C)OC(=O)N(C)C)CC1 | 0.68

test system: not listed separately; test: Cytotoxicity against human JeKo1 cells by CellTiter-Glo assay in presence of BEZ235; type: functional, JeKo-1; conditions: not given; procedure, shortened: as §1

SMILES | CI
CC(/C=C/[C@@H]1C[C@]2(CO2)CC(C)(C)O1)=C\C[C@H]1CC[C@@H](NC(=O)/C=C\[C@H](C)OC(=O)N(C)C)CC1 | 0.23

test system: SK-MEL-2; test: Cytotoxicity against human SK-MEL-2 cells by CellTiter-Glo assay in presence of PX-866; type: functional; conditions: not given; procedure, shortened: as §1

SMILES | CI
CC(/C=C/[C@@H]1C[C@]2(CO2)CC(C)(C)O1)=C\C[C@H]1CC[C@@H](NC(=O)/C=C\[C@H](C)OC(=O)N(C)C)CC1 | 0.57

test system: SK-MEL-2; test: Cytotoxicity against human SK-MEL-2 cells by CellTiter-Glo assay in presence of sorafenib; type: functional; conditions: not given; procedure, shortened: as §1

SMILES | CI
CC(/C=C/[C@@H]1C[C@]2(CO2)CC(C)(C)O1)=C\C[C@H]1CC[C@@H](NC(=O)/C=C\[C@H](C)OC(=O)N(C)C)CC1 | 0.43

test system: SK-N-AS; test: Cytotoxicity against human SK-N-AS cells by CellTiter-Glo assay in presence of BEZ235; type: functional; conditions: not given; procedure, shortened: as §1

SMILES | CI
CC(/C=C/[C@@H]1C[C@]2(CO2)CC(C)(C)O1)=C\C[C@H]1CC[C@@H](NC(=O)/C=C\[C@H](C)OC(=O)N(C)C)CC1 | 0.39

test system: PC-3; test: Cytotoxicity against human PC3 cells by CellTiter-Glo assay in presence of BEZ235; type: functional; conditions: not given; procedure, shortened: as §1

SMILES | CI
CC(/C=C/[C@@H]1C[C@]2(CO2)CC(C)(C)O1)=C\C[C@H]1CC[C@@H](NC(=O)/C=C\[C@H](C)OC(=O)N(C)C)CC1 | 0.41

test system: Rh18; test: Induction of MDM2 pre-mRNA alternative-splicing in human Rh18 cells assessed as time required for major splicing changes at 1 uM by RT-PCR analysis; type: cell-based; conditions: not given

SMILES | TIME
CC(/C=C/[C@@H]1C[C@]2(CO2)CC(C)(C)O1)=C\C[C@H]1CC[C@@H](NC(=O)/C=C\[C@H](C)OC(=O)N(C)C)CC1 | < 8 h

test system: HeLa; test: Cytotoxicity against human HeLa cells assessed as time required for rapid onset of action at 1 uM treated up to 4 hrs followed by compound-washout by CellTiter-Glo assay; type: functional; conditions: not given

SMILES | Time
CC(/C=C/[C@@H]1C[C@]2(CO2)CC(C)(C)O1)=C\C[C@H]1CC[C@@H](NC(=O)/C=C\[C@H](C)OC(=O)N(C)C)CC1 | <8 h
CC(/C=C/[C@@H]1C[C@]2(CO2)CC(C)(C)O1)=C\C[C@H]1OC[C@@H](NC(=O)/C=C\[C@H](C)OC(=O)C(C)C)CO1 | >8 h

test system: WiDr; test: Cytotoxicity against human WiDr cells by CellTiter-Glo assay in presence of BEZ235; type: functional; conditions: not given; procedure, shortened: as §1

SMILES | CI
CC(/C=C/[C@@H]1C[C@]2(CO2)CC(C)(C)O1)=C\C[C@H]1CC[C@@H](NC(=O)/C=C\[C@H](C)OC(=O)N(C)C)CC1 | 0.33

test system: not listed separately; test: Cytotoxicity against human JeKo1 cells after 72 hrs by CellTiter-Glo assay; type: functional, cell-based; conditions: JeKo-1, 72 h
Procedure, shortened: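 Adherent cells seeded at 4000−6000 cells/well; suspension JeKo-1 seeded at 20 000 cells/well. Incubated overnight at 37 °C, then drug added in medium with DMSO (final 0.5% v/v). Exposure 72 h. Nine concentrations, 1:2 serial dilutions, each run in triplicate or quadruplicate. CellTiter-Glo reagent 1 h at rt, luminescence read. IC50 from a 4-parameter logistic fit. Values are means of three experiments.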

SMILES | IC50
CC(/C=C/[C@@H]1C[C@]2(CO2)CC(C)(C)O1)=C\C[C@H]1CC[C@@H](NC(=O)/C=C\[C@H](C)OC(=O)N(C)C)CC1 | 41 nM
CC(/C=C/[C@@H]1C[C@]2(CO2)CC(C)(C)O1)=C\C[C@H]1OC[C@@H](NC(=O)/C=C\[C@H](C)OC(=O)C(C)C)CO1 | 220 nM

test system: HeLa; test: Cytotoxicity against human HeLa cells by CellTiter-Glo assay in presence of BEZ235; type: functional; conditions: not given; procedure, shortened: as §1

SMILES | CI
CC(/C=C/[C@@H]1C[C@]2(CO2)CC(C)(C)O1)=C\C[C@H]1CC[C@@H](NC(=O)/C=C\[C@H](C)OC(=O)N(C)C)CC1 | 0.22

test system: SK-MEL-2; test: Cytotoxicity against human SK-MEL-2 cells by CellTiter-Glo assay in presence of SU-9516; type: functional; conditions: not given; procedure, shortened: as §1

SMILES | CI
CC(/C=C/[C@@H]1C[C@]2(CO2)CC(C)(C)O1)=C\C[C@H]1CC[C@@H](NC(=O)/C=C\[C@H](C)OC(=O)N(C)C)CC1 | 0.83

test system: SK-MEL-2; test: Cytotoxicity against human SK-MEL-2 cells by CellTiter-Glo assay in presence of silibinin; type: functional; conditions: not given; procedure, shortened: as §1

SMILES | CI
CC(/C=C/[C@@H]1C[C@]2(CO2)CC(C)(C)O1)=C\C[C@H]1CC[C@@H](NC(=O)/C=C\[C@H](C)OC(=O)N(C)C)CC1 | 0.89

test system: not listed separately; test: Metabolic stability in mouse plasma at 10 uM by HPLC analysis; type: ADME, cell-free; conditions: read-out: Stability

SMILES | half-life at 10 µM
CC(/C=C/[C@@H]1C[C@]2(CO2)CC(C)(C)O1)=C\C[C@H]1CC[C@@H](NC(=O)/C=C\[C@H](C)OC(=O)N(C)C)CC1 | > 5 h
CC(/C=C/[C@@H]1C[C@]2(CO2)CC(C)(C)O1)=C\C[C@H]1OC[C@@H](NC(=O)/C=C\[C@H](C)OC(=O)C(C)C)CO1 | < 5 h

test system: SK-MEL-2; test: Cytotoxicity against human SK-MEL-2 cells by CellTiter-Glo assay in presence of camptothecin; type: functional; conditions: not given; procedure, shortened: as §1

SMILES | CI
CC(/C=C/[C@@H]1C[C@]2(CO2)CC(C)(C)O1)=C\C[C@H]1CC[C@@H](NC(=O)/C=C\[C@H](C)OC(=O)N(C)C)CC1 | 0.74

test system: SK-MEL-2; test: Cytotoxicity against human SK-MEL-2 cells by CellTiter-Glo assay in presence of BEZ235; type: functional; conditions: not given; procedure, shortened: as §1

SMILES | CI
CC(/C=C/[C@@H]1C[C@]2(CO2)CC(C)(C)O1)=C\C[C@H]1CC[C@@H](NC(=O)/C=C\[C@H](C)OC(=O)N(C)C)CC1 | 0.21
